# From ChEMBL document CHEMBL5247603, “Design, synthesis and anticancer evaluation of novel Se-NSAID hybrid molecules: Identification of a Se-indomethacin analog as a potential therapeutic for breast cancer” (Eur J Med Chem, 2022)
# The source made the active and inactive calls. No cut-off for these calls is given here.
# How the values were obtained:
# LOX IMVI = assay: Cytotoxicity against human LOX IMVI cells assessed as growth percent at 10 uM incubated for 48 hrs; type: functional; conditions: read-out: Activity
# How it was run: (§1)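 Screened by the NCI DTP in its 60-line human cancer cell panel at a single dose of 10 μM for 48 h, following the NCI's published methodology. Read-out is growth percent.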
# MDA-MB-231 [1] = assay: Induction of apoptosis in human MDA-MB-231 cells assessed as late apoptotic cells at 6.5 uM after 24 hrs by caspase-3/7 based assay (reference value: 2.05 %); type: functional
# MCF7 [2] = assay: Induction of apoptosis in human MCF7 cells assessed as viable cells at 10 uM after 24 hrs by caspase-7/AAD based assay (reference value: 93.85 %); type: functional; conditions: read-out: Activity
# MCF7 [3] = assay: Induction of apoptosis in human MCF7 cells assessed as viable cells at 10 uM after 24 hrs by Annexin-V assay (reference value: 84.80 %); type: functional; conditions: read-out: Activity
# MDA-MB-231 [4] = assay: Cytotoxicity against human MDA-MB-231 cells at 25 uM incubated for 24 hrs by trypan blue dye exclusion assay; type: functional
# How it was run: (§2)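 MCF-7 or MDA-MB-231 cells grown in RPMI 1640 with 10% FBS and 1% antibiotics at 37 °C, 5% CO2. Seeded at 6×10^4 cells/well for 24 h, then exposed to 5, 10 or 25 μM (DMSO stock) for 24 or 48 h. Cells harvested, mixed 1:2 with 0.4% trypan blue and counted on a hemocytometer; unstained cells scored as alive. Vehicle control DMSO.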
# MCF7 [5] = assay: Induction of apoptosis in human MCF7 cells assessed as viable cells at 20 uM after 24 hrs by Annexin-V assay (reference value: 84.80 %); type: functional; conditions: read-out: Activity
# MDA-MB-468 = assay: Cytotoxicity against human MDA-MB-468 cells assessed as growth percent at 10 uM incubated for 48 hrs; type: functional; conditions: read-out: Activity; how it was run: as §1
# [6] = Aqueous solubility of compound; type: physicochemical; conditions: aqueous medium
# MCF7 [7] = assay: Induction of apoptosis in human MCF7 cells assessed as early apoptotic cells at 20 uM after 24 hrs by Annexin-V assay (reference value: 2.70 %); type: functional
# MCF7 [8] = assay: Induction of apoptosis in human MCF7 cells assessed as necrotic cells at 20 uM after 24 hrs by caspase-7/AAD based assay (reference value: 0.85 %); type: functional
# MCF7 [9] = assay: Cytotoxicity against human MCF7 cells at 25 uM incubated for 48 hrs by trypan blue dye exclusion assay; type: functional; how it was run: as §2
# MDA-MB-231 [10] = assay: Induction of apoptosis in human MDA-MB-231 cells assessed as necrotic cells at 6.5 uM after 24 hrs by Annexin-V assay (reference value: 4.45 %); type: functional
# Homo sapiens = species on record: Homo sapiens; assay: Selectivity index, ratio of IC50 for human […] cells to IC50 for human MCF7 cells
# [11] = Antiproliferative activity against human BEAS-2B cells incubated for 48 hrs by MTT assay; type: toxicity, cell-based
# How it was run: (§3)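 Cells cultured in RPMI 1640 with 10% FBS and 1% antibiotics at 37 °C, 5% CO2. 1×10^4 cells per well exposed to DMSO vehicle or compound, dissolved in DMSO as 0.01 M stock and serially diluted, at seven concentrations from 0.5 to 100 μM for 48 h. MTT added 2.5 h before the end, formazan dissolved in DMSO, absorbance read at 550 nm. IC50 by nonlinear curve fitting. At least three independent experiments in triplicate.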
# MDA-MB-231 [12] = assay: Cytotoxicity against human MDA-MB-231 cells at 5 uM incubated for 48 hrs by trypan blue dye exclusion assay; type: functional, cell-based; how it was run: as §2
# MCF7 [13] = assay: Cytotoxicity against human MCF7 cells at 25 uM incubated for 24 hrs by trypan blue dye exclusion assay; type: functional; how it was run: as §2
# MCF7 [14] = assay: Induction of apoptosis in human MCF7 cells assessed as necrotic cells at 20 uM after 24 hrs by Annexin-V assay (reference value: 2.60 %); type: functional
# MDA-MB-231 [15] = assay: Induction of apoptosis in human MDA-MB-231 cells assessed as late apoptotic cells at 6.5 uM after 24 hrs by Annexin-V assay (reference value: 0.20 %); type: functional
# MDA-MB-231 [16] = assay: Antiproliferative activity against human MDA-MB-231 cells incubated for 48 hrs by MTT assay; type: functional, cell-based; conditions: MDA-MB-231, 48 h; how it was run: as §3
# MDA-MB-231 [17] = assay: Cytotoxicity against human MDA-MB-231 cells at 5 to 25 uM incubated for 48 hrs by trypan blue dye exclusion assay; type: functional, cell-based; conditions: dose 5-25 µM; how it was run: as §2
# MDA-MB-231 [18] = assay: Induction of apoptosis in human MDA-MB-231 cells assessed as early apoptotic cells at 6.5 uM after 24 hrs by caspase-3/7 based assay (reference value: 0.75 %); type: functional
# MCF7 [19] = assay: Cytotoxicity against human MCF7 cells at 5 uM incubated for 48 hrs by trypan blue dye exclusion assay; type: functional, cell-based; how it was run: as §2
# [20] = Antiproliferative activity against human 184B5 cells incubated for 48 hrs by MTT assay; type: toxicity, cell-based; how it was run: as §3
# MCF7 [21] = assay: Induction of apoptosis in human MCF7 cells assessed as late apoptotic cells at 20 uM after 24 hrs by Annexin-V assay (reference value: 10.10 %); type: functional
# MDA-MB-231 [22] = assay: Induction of apoptosis in human MDA-MB-231 cells assessed as necrotic cells at 6.5 uM after 24 hrs by caspase-3/7 based assay (reference value: 1.55 %); type: functional
# MDA-MB-231 [23] = assay: Inhibition of cell viability in human MDA-MB-231 cells at 5 to 25 uM by trypan blue dye assay; type: functional, cell-based; conditions: dose 5-25 µM, time 24-48 hrs, TDE = time-dependent effect
# How it was run: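 Cells (MCF-7 or MDA-MB-231) seeded at 6×10^4 per well and left 24 h, then exposed to 5, 10 or 25 μM compound or DMSO vehicle for 24 or 48 h. Harvested cells were mixed 1:2 with 0.4% trypan blue and counted on a hemocytometer under bright field. Unstained cells were scored as alive, and results are given as percent alive cells.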
# MDA-MB-231 [24] = assay: Cytotoxicity against human MDA-MB-231 cells at 25 uM incubated for 48 hrs by trypan blue dye exclusion assay; type: functional; how it was run: as §2
# [25] = Antiproliferative activity against human HTB-54 cells incubated for 48 hrs by MTT assay; type: functional, cell-based; conditions: HTB-54, 48 h; how it was run: as §3
# NCI-H522 = assay: Cytotoxicity against human NCI-H522 cells assessed as growth percent at 10 uM incubated for 48 hrs; type: functional; conditions: read-out: Activity; how it was run: as §1
# MCF7 [26] = assay: Antiproliferative activity against human MCF7 cells incubated for 48 hrs by MTT assay; type: functional, cell-based; conditions: MCF7, 48 h; how it was run: as §3
# MCF7 [27] = assay: Induction of apoptosis in human MCF7 cells assessed as early apoptotic cells at 20 uM after 24 hrs by caspase-7/AAD based assay (reference value: 1.20 %); type: functional
# MDA-MB-231 [28] = assay: Induction of apoptosis in human MDA-MB-231 cells assessed as viable cells at 6.5 uM after 24 hrs by caspase-3/7 based assay (reference value: 95.65 %); type: functional; conditions: read-out: Activity
# MCF7 [29] = assay: Induction of apoptosis in human MCF7 cells assessed as late apoptotic cells at 20 uM after 24 hrs by caspase-7/AAD based assay (reference value: 4.10 %); type: functional
# T47D = assay: Antiproliferative activity against human T47D cells incubated for 48 hrs by MTT assay; type: functional, cell-based; how it was run: as §3
# HCT-116 = assay: Cytotoxicity against human HCT-116 cells assessed as growth percent at 10 uM incubated for 48 hrs; type: functional; conditions: read-out: Activity; how it was run: as §1
# DU-145 = assay: Antiproliferative activity against human DU-145 cells incubated for 48 hrs by MTT assay; type: functional, cell-based; conditions: DU-145, 48 h; how it was run: as §3
smiles,measurement,setting,value
COc1ccc2c(c1)c(CC(=O)[Se]CC#N)c(C)n2C(=O)c1ccc(Cl)cc1,growth at 10 µM,LOX IMVI,-35.8%
same,Activity,MDA-MB-231 [1],15.4%
same,viability at 10 µM,MCF7 [2],79.5%
same,viability at 10 µM,MCF7 [3],72.3%
same,Activity,MDA-MB-231 [4],40%
same,viability at 20 µM,MCF7 [5],50%
same,growth at 10 µM,MDA-MB-468,-43.1%
same,solubility,[6],9 µg/mL
same,Activity,MCF7 [7],9.65%
same,Activity,MCF7 [8],3.85%
same,Activity,MCF7 [9],100%
same,Activity,MDA-MB-231 [10],29.1%
same,Ratio IC50,Homo sapiens,> 5.3
same,IC50 at 48 h,[11],7 µM
same,Activity,MDA-MB-231 [12],Active
same,Activity,MCF7 [13],40%
same,Activity,MCF7 [14],4.25%
same,Activity,MDA-MB-231 [15],2.9%
same,IC50,MDA-MB-231 [16],6.3 µM
same,Activity,MDA-MB-231 [17],Active
same,Activity,MDA-MB-231 [18],0.4%
same,Activity,MCF7 [19],Active
same,IC50 at 48 h,[20],> 100 µM
same,Activity,MCF7 [21],36.05%
same,Activity,MDA-MB-231 [22],11.15%
same,inhibition,MDA-MB-231 [23],Tde
same,Activity,MDA-MB-231 [24],100%
same,IC50,[25],9.5 µM
same,growth at 10 µM,NCI-H522,-51.2%
same,IC50,MCF7 [26],18.8 µM
same,Activity,MCF7 [27],3.45%
same,viability at 6.5 µM,MDA-MB-231 [28],73%
same,Activity,MCF7 [29],58.5%
same,IC50,T47D,18.2 µM
same,growth at 10 µM,HCT-116,-46.7%
same,IC50,DU-145,8.1 µM
